In brackets after ≈: the same amount, converted by molar mass.
Assays:
Plasmodium falciparum [1] = assay: In vitro inhibitory activity against Plasmodium falciparum (sierra leone clone); assay type: functional, organism-based
Plasmodium falciparum [2] = assay: Inhibitory concentration against Plasmodium falciparum W2 Indochina; assay type: functional, organism-based
Procedure, shortened: (§1)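 Micromanipulation-derived P. falciparum clones were tested by semiautomated microdilution at 0.5% parasitemia and 1.5% hematocrit. Drugs were dissolved in DMSO and diluted in medium with 10% plasma, giving serial dilutions over a 64-fold range. Plates were held at 37 °C under 5% O2/5% CO2/90% N2 for 24 h, then pulsed with tritiated hypoxanthine for 18–20 h. Uptake was counted by scintillation, and IC50 was obtained by nonlinear regression.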

Plasmodium falciparum [3] = assay: Inhibitory concentration against Plasmodium falciparum D6 (Sierra Leone); assay type: functional, organism-based; procedure, shortened: as §1
Plasmodium berghei [4] = assay: Blood schizonticidal activity against Plasmodium berghei N/1100; assay type: functional
Procedure, shortened: (§2)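 Mice infected with parasitised donor blood of drug-sensitive or drug-resistant lines were given a single subcutaneous dose daily on 4 consecutive days, starting 3 h post-infection, across a dose range. Compounds were dissolved in water or sonicated into 0.1% Tween 80. Parasitaemia was read from thin blood films 1 day after treatment ended and compared with sham-treated controls. ED50/ED90 came from log dose/probit plots, with a resistance index at the ED90 level.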

Plasmodium berghei [5] = assay: Blood schizonticidal activity against Plasmodium berghei N/HAL; assay type: functional; procedure, shortened: as §2
Plasmodium berghei [6] = assay: Blood schizonticidal activity against Plasmodium berghei B; assay type: functional; procedure, shortened: as §2
Plasmodium berghei [7] = assay: Blood schizonticidal activity against Plasmodium berghei NS; assay type: functional; procedure, shortened: as §2
Plasmodium berghei [8] = assay: Blood schizonticidal activity against Plasmodium berghei P; assay type: functional; procedure, shortened: as §2
Plasmodium berghei [9] = assay: Blood schizonticidal activity against Plasmodium berghei PYR; assay type: functional; procedure, shortened: as §2
Plasmodium berghei [10] = assay: Blood schizonticidal activity against Plasmodium berghei NPN; assay type: functional; procedure, shortened: as §2
Plasmodium berghei [11] = assay: Blood schizonticidal activity against Plasmodium berghei QS; assay type: functional; procedure, shortened: as §2
Plasmodium berghei [12] = assay: Blood schizonticidal activity against Plasmodium berghei ORA; assay type: functional; procedure, shortened: as §2
Plasmodium berghei [13] = assay: Blood schizonticidal activity against Plasmodium berghei N; assay type: functional; procedure, shortened: as §2
Plasmodium berghei [14] = assay: Blood schizonticidal activity against Plasmodium berghei 1100; assay type: functional; procedure, shortened: as §2
Plasmodium berghei [15] = assay: Blood schizonticidal activity against Plasmodium berghei ART; assay type: functional; procedure, shortened: as §2
Plasmodium berghei [16] = assay: Blood schizonticidal activity against Plasmodium berghei MEN; assay type: functional; procedure, shortened: as §2
Plasmodium berghei [17] = assay: Blood schizonticidal activity against Plasmodium berghei RC; assay type: functional; procedure, shortened: as §2

## C[C@H]1[C@@H](O)O[C@@H]2O[C@@]3(C)CC[C@H]4[C@H](C)CC[C@@H]1[C@@]24OO3 [ARTENIMOL]
Plasmodium falciparum [1]
  IC50: 0.52 ng/mL (≈ 0.00183 µM)
Plasmodium falciparum [2]
  IC50: 1.79 nM
Plasmodium falciparum [3]
  IC50: 1.83 nM

## C[C@@H]1CC[C@H]2[C@@H](C)C(=O)O[C@@H]3O[C@@]4(C)CC[C@@H]1[C@]32O4 [DEOXYARTEMISININ]
Plasmodium falciparum [3]
  IC50: 2860 nM

## CO[C@H]1O[C@@H]2O[C@@]3(C)CC[C@H]4[C@H](C)CC[C@@H]([C@H]1C)[C@@]24OO3 [ARTEMETHER]
Plasmodium falciparum [2]
  IC50: 3.34 nM
Plasmodium falciparum [3]
  IC50: 4.49 nM

## C[C@H]1[C@@H](O)O[C@@H]2OC3(C)CC[C@H]4[C@H](C)CC[C@@H]1[C@@]24O3 (single isomer, unassigned)
Plasmodium falciparum [1]
  IC50: 136 ng/mL (≈ 0.505 µM)
Plasmodium falciparum [3]
  IC50: 506 nM

## C[C@H]1[C@H](OC(=O)CCC(=O)O)O[C@@H]2O[C@@]3(C)CC[C@H]4[C@H](C)CC[C@@H]1[C@@]24OO3 [SODIUM ARESUNATE]
Plasmodium falciparum [2]
  IC50: 1.66 nM
Plasmodium falciparum [3]
  IC50: 2.18 nM

## C[C@@H]1CC[C@H]2[C@@H](C)C(=O)O[C@@H]3O[C@@]4(C)CC[C@@H]1[C@]32OO4 [ARTEMISININ]
Plasmodium berghei [4]
  I 90: 4
Plasmodium falciparum [1]
  IC50: 2.97 ng/mL (≈ 0.0105 µM)
Plasmodium berghei [5]
  ED90: 31
  I 90: 13.5
Plasmodium berghei [6]
  ED90: 8.2
  I 90: 2
Plasmodium berghei [7]
  ED90: 10
  I 90: 2.4
Plasmodium berghei [8]
  ED90: 12
  I 90: 2.9
Plasmodium berghei [9]
  ED90: 4.8
  I 90: 1.1
Plasmodium falciparum [2]
  IC50: 6.41 nM
Plasmodium berghei [10]
  ED90: 90
  I 90: 21.4
Plasmodium berghei [11]
  ED90: 24
  I 90: 10.4
Plasmodium berghei [12]
  ED90: 7.5
  I 90: 1.8
Plasmodium berghei [13]
  ED90: 2.3
  I 90: 1
Plasmodium falciparum [3]
  IC50: 10.5 nM
Plasmodium berghei [14]
  ED90: 17
Plasmodium berghei [15]
  ED90: 49
  I 90: 21.3
Plasmodium berghei [16]
  ED90: 6.2
  I 90: 1.5
Plasmodium berghei [17]
  ED90: 630
  I 90: 150

## OC(c1cc(C(F)(F)F)nc2c(C(F)(F)F)cccc12)C1CCCCN1 (stereo not given) [MEFLOQUINE]
Plasmodium falciparum [2]
  IC50: 5.75 nM
Plasmodium falciparum [3]
  IC50: 33.4 nM

## CCO[C@H]1O[C@@H]2O[C@@]3(C)CC[C@H]4[C@H](C)CC[C@@H]([C@H]1C)[C@@]24OO3 [ARTEMOTIL]
Plasmodium berghei [4]
  I 90: 3.8
Plasmodium falciparum [1]
  IC50: 1.27 ng/mL (≈ 0.00407 µM)
Plasmodium berghei [5]
  ED90: 2.1
  I 90: 4.2
Plasmodium berghei [6]
  ED90: 0.9
  I 90: 0.8
Plasmodium berghei [7]
  ED90: 2.2
  I 90: 2
Plasmodium berghei [8]
  ED90: 0.8
  I 90: 0.7
Plasmodium berghei [9]
  ED90: 0.8
  I 90: 0.7
Plasmodium falciparum [2]
  IC50: 2.94 nM
Plasmodium berghei [10]
  ED90: 2.5
  I 90: 2.3
Plasmodium berghei [11]
  ED90: 1.4
  I 90: 2.8
Plasmodium berghei [12]
  ED90: 0.8
  I 90: 0.7
Plasmodium berghei [13]
  ED90: 0.5
  I 90: 1
Plasmodium falciparum [3]
  IC50: 4.07 nM
Plasmodium berghei [14]
  ED90: 4.2
Plasmodium berghei [15]
  ED90: 2.3
  I 90: 4.6
Plasmodium berghei [16]
  ED90: 2.2
  I 90: 2
Plasmodium berghei [17]
  ED90: 8.2
  I 90: 7.5

## CCO[C@H]1O[C@@H]2OC3(C)CC[C@H]4[C@H](C)CC[C@@H]([C@H]1C)[C@@]24O3 (single isomer, unassigned)
Plasmodium falciparum [1]
  IC50: 172 ng/mL (≈ 0.579 µM)
Plasmodium falciparum [3]
  IC50: 580 nM

## CCO[C@@H]1O[C@@H]2OC3(C)CC[C@H]4[C@H](C)CC[C@@H]([C@H]1C)[C@@]24OO3 (single isomer, unassigned) [ALPHA-ARTEETHER]
Plasmodium berghei [4]
  I 90: 3.4
Plasmodium berghei [5]
  ED90: 9.5
  I 90: 7.3
Plasmodium berghei [6]
  ED90: 2.9
  I 90: 2.4
Plasmodium berghei [7]
  ED90: 1.5
  I 90: 1.3
Plasmodium berghei [8]
  ED90: 2.5
  I 90: 2.1
Plasmodium berghei [9]
  ED90: 1.3
  I 90: 1.1
Plasmodium falciparum [2]
  IC50: 3.07 nM
Plasmodium berghei [10]
  ED90: 3.5
  I 90: 2.9
Plasmodium berghei [11]
  ED90: 13.8
  I 90: 10.6
Plasmodium berghei [12]
  ED90: 0.8
  I 90: 0.7
Plasmodium berghei [13]
  ED90: 1.3
  I 90: 1
Plasmodium falciparum [3]
  IC50: 4.18 nM
Plasmodium berghei [14]
  ED90: 4.1
Plasmodium berghei [15]
  ED90: 29
  I 90: 22.3
Plasmodium berghei [16]
  ED90: 1.7
  I 90: 1.4
Plasmodium berghei [17]
  ED90: 16.5
  I 90: 13.8

From ChEMBL document CHEMBL1124063, “Arteether, a new antimalarial drug: synthesis and antimalarial properties” (J Med Chem, 1988)
